Where two headings read alike, the source gives them in different places.
Columns and labels:
[1] = Blood partitioning assay for Rbp; format: in vitro ADME; conditions: both, human
Procedure, shortened: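 Fresh pooled mixed-gender human whole blood (lithium heparin) and reference plasma centrifuged from the same blood were each incubated with 5 µM test compound at 37°C, n = 3. Reactions were stopped at 0 and 60 min. Rbp was derived by LC-MS/MS from test compound concentration in control plasma versus whole-blood supernatant. Chlorthalidone 5 µM served as positive control.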

Cross filtration = format: in vitro ADME; conditions: both, human, pooled human plasma
Procedure, shortened: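 Modified cross-ultrafiltration: 10 µM test compound in pooled mixed-gender human plasma, 60 min at 37°C, n = 3, then ultrafiltered beside blank plasma. Each retentate was mixed into the partner filtrate and the regenerated samples analysed by LC-MS/MS. Warfarin 10 µM was positive control. Stability was checked at 60 min against non-incubated control. Recovery-corrected mean PPB from filtrate; Fup = 100 − PPB.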

[2] = Metabolic stability in primary human hepatocytes in suspension; format: in vitro ADME; conditions: human, cryopreserved human hepatocytes in suspension (5 donor pool)
Procedure, shortened: (§1)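 Cryopreserved human hepatocytes (5-donor pool, 0.8 × 10^6 cells/ml) in Williams E medium (25 mM HEPES, 2 mM L-glutamine) were incubated with test compound at 0.1, 1 and 10 µM, 37°C, n = 3. Sampled at 0, 15, 60, 90, 180 and 240 min; solvent ≤0.5% DMSO or 1% ACN. Heat-inactivated hepatocytes were the negative control. Parent loss was measured by LC-MS. CLint = −k·V (k, slope of log concentration vs time; V, incubation volume/cell number).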

human hepatocytes = assay: as above; format: in vitro ADME
Procedure, shortened: as §1

[3] = Skin absorption parameters; design: species or system human; conditions: Fitted
Procedure, shortened: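 A skin model in GastroPlus TCAT started from in silico predicted values for the vehicle, stratum corneum, epidermis and dermis. Its diffusivities and partition coefficients were fitted to skin penetration data: receptor-fluid time course where available, plus skin wash and layer distribution. Parameters were adjusted to minimise model–data difference and then used in the human dermal model. Vehicle/water partitioning is formulation-specific.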

[4] = Scaling of in vitro CLint to in vivo CLint and CLliver; design: species or system human; conditions: scaled from the mean in vitro CLint
Procedure, shortened: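 Mean in vitro hepatocyte CLint was scaled to in vivo CLint (l/h) using a scaling factor: million cells per gram of liver × grams of liver weight. In vivo CLint was then converted to hepatic clearance with two variations of the well-stirred liver model.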

[5] = PBK population simulation of plasma concentrations; design: species or system human
Procedure, shortened: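 GastroPlus population simulations reproduced the clinical designs. Lotion or non-aerosol spray, 2 mg/cm2 over 75% body surface, once at 0 h on day 1 and 4 times daily at 2-h intervals on days 2–4 (mixed multiple-dose profile). Alternatively, a 4% formulation over 90% body surface, about 22 mg/kg bw, in 3 male and 3 female subjects. Simulated-mean/observed-mean ratios for Cmax and AUC0−t; 10th–90th percentiles generated.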

[6] = pig skin, 24 h, skin surface washed at 8 h; mean; ref Sasson et al. (2009); cited from earlier work
[7] = human plasma, dermal, ref Schauer et al., 2006, cited from earlier work

Cc1ccc(/C=C2/C(=O)C3(C)CCC2C3(C)C)cc1 (stereo not shown) [4-MBC, 4-methylbenzylidene camphor]
blood plasma ratio at 60 min, 5 µM [1]: 0.88
fraction unbound at 60 min, 10 µM (Cross filtration): 0.0004
hepatocyte CLint [2]: 30 µL/min/1e6 cells
hepatocyte CLint at 0.1 µM [2]: 34 µL/min/1e6 cells
hepatocyte CLint at 1 µM [2]: 32.2 µL/min/1e6 cells
hepatocyte CLint at 10 µM [2]: 23.8 µL/min/1e6 cells
depletion in suspension hepatocytes (human hepatocytes; human suspension hepatocytes, compared with Naloxone): medium to fast depletion
Dermis diffusivity [3]: 3.0E−08 cm^2/s
Dermis/water partition coefficient [3]: 2.0E+00
Epidermis/water partition coefficient [3]: 1.0E+02
Stratum corneum diffusivity [3]: 6.1E−11 cm^2/s
Stratum corneum/water partition coefficient [3]: 1.0E+03
Vehicle diffusivity [3]: 7.8E−06 cm^2/s
Vehicle/water partition coefficient ([3]; vehicle/formulation specific): 4.0E+04
In vivo CLint scaled [4]: 216 l/h/kg liver
AUC0 − t Fold Difference (Simulated Mean/Observed Mean) ([5]; Female): 0.8
Cmax Fold Difference (Simulated Mean/Observed Mean) ([5]; Female): 0.9
AUC0 − t Fold Difference (Simulated Mean/Observed Mean) ([5]; Male): 0.6
Cmax Fold Difference (Simulated Mean/Observed Mean) ([5]; Male): 0.6
Dermal delivery (Epidermis + dermis + receptor fluid), 4-MBC [6]: 3.17%
Epidermis + Dermis, distribution of 4-MBC [6]: 2.9%
Receptor fluid, distribution of 4-MBC [6]: 0.25%
Skin excess, distribution of 4-MBC [6]: 4.5%
Total recovery, 4-MBC [6]: 87.8%
Total strips (1–40), distribution of 4-MBC [6]: 80.1%
Observed AUC0 − t, Geometric mean ([7]; Female): 0.4856 µg·h/mL
Observed Cmax, Range ([7]; Female): 0.0198 to 0.0312 µg/mL
Observed AUC0 − t, Geometric mean ([7]; Male): 0.9879 µg·h/mL
Observed Cmax, Range ([7]; Male): 0.0198 to 0.0839 µg/mL

C=CCN1CC[C@]23c4c5ccc(O)c4O[C@H]2C(=O)CC[C@@]3(O)[C@H]1C5 [Naloxone, reference compound]
hepatocyte CLint [2]: 16.4 ± 1.6 µL/min/1e6 cells
remaining after 240 min (human hepatocytes; positive control, human hepatocytes in suspension, 240 min): 4.8 ± 1.9%

Reference: PMC10613959 (Toxicological Sciences, 2023)
